Measles CPE: compounds protecting cells from measles virus cytopathic effect, primary screen, measles RdRp inhibitor project, single point, MLSMR library, absorbance; Measles virus-infected cells, CPE protection; protection (pct of control), % at 4 µM; 140,000 compounds, 1.5% hits; in the data active = protection mostly above about 24%, no sharp cut-off; inactive = mostly below about 26%
Yeast life ext: compounds extending yeast replicative lifespan, primary screen, S. cerevisiae, OD615 | S. cerevisiae growth with nicotinamide; deaD strain in restrictive glucose medium | inhibition of the nicotinamide effect, % at 10 µM | 130,000 compounds, 0.68% hits;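 active = inhibition above a set limit, placed 3 SD over the median of all compounds, cut at about 26% in these data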
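System: DeaD-strain S. cerevisiae / Buffer or medium: CSMM-D, restrictive glucose (dextrose) synthetic minimal medium / Probe or stimulus: nicotinamide, 1.5 mM, co-present with compound / Compound: one concentration, 10 µM, DMSO 0.25% / Incubation: 48 h compound exposure at 30 °C, humidified / Technique: optical density (absorbance) at 615 nm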
RAM network inh: inhibitors of the yeast RAM network, primary screen, dse1pr::URA3 reporter, 5-FOA selection | S. cerevisiae dse1pr::URA3 reporter, 5-FOA growth OD615, 2 d; analog-sensitive cbk1-as2 kinase mutant strain | inhibition, % at 50 µM | 190,000 compounds, 1.8% hits;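 active = inhibition above a set limit, 3 SD over mean compound inhibition, cut at about 8.4% in these data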;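 also: inhibition rescues growth on 5-FOA so higher OD means more RAM inhibition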
Phagocytosis inh: inhibitors of macrophage phagocytosis, primary screen, imaging, J774A.1 cells, IgG beads; J774A.1 macrophage IgG-bead phagocytosis; inhibition, % at 5 µM; 110,000 compounds, 0.07% hits;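 active = inhibition above the mean of the plate negative controls plus 5 SD, cut at about 13% in these data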;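 also: phagocytic index as fraction of beads internalized from green versus red external bead signal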
Yeast growth inh: growth inhibitors of yeast BB579 in restrictive medium, primary screen, yeast lifespan-shortening project, S. cerevisiae; OD615, 48 h; inhibition, % at 10 µM; 140,000 compounds, 0.51% hits; AID 804, 2007;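 active = inhibition above a set limit, 3 SD over the mean compound inhibition, cut at about 44% in these data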
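Test system: DeaD yeast strain BB579 / Buffer or medium: restrictive glucose-based CSMM-D medium / Doses: single 10 µM dose / Schedule: 4 h cell preincubation, 48 h compound exposure, 30 °C humidified / Technique: culture absorbance at 615 nm / Controls: amphotericin B positive control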
Large screens that a line does not name were inactive. Most compounds without a hit are left out; they make up all but 3.6% or so of the library.

Cc1cccc(C(=O)Nc2ccccc2C(=O)OCc2c(C)noc2C)c1	Measles CPE 90 (no result: Phagocytosis inh)
CCC(c1nnc(SCC(=O)Nc2cccnc2Cl)n1-c1ccccc1)N(C)C (stereo not given)	none (no result: Measles CPE, Yeast life ext, Phagocytosis inh, Yeast growth inh)
CCOc1cc2[nH]c(=O)n(CCCN3CCN(c4ccc(OC)cc4)CC3)c(=O)c2cc1OCC	none (no result: Measles CPE, Yeast life ext, Phagocytosis inh, Yeast growth inh)
COc1ccc(/C=C2\SC(=N)N(c3nccs3)C2=O)cc1OC	Yeast life ext 38
O=[N+]([O-])c1ccc(O)c2cccnc12	none (no result: Measles CPE, Yeast life ext, Phagocytosis inh, Yeast growth inh)
CCC(C)NC(=O)c1cc(Sc2nnc(C)s2)nc2ccccc12 (stereo not given)	none
CCO[C@H]1OC(C(=O)NCc2ccccc2)=C[C@@H](c2ccccc2)[C@@H]1CCCO	none (no result: Measles CPE, Yeast life ext, Phagocytosis inh, Yeast growth inh)
Cc1cccc(/C(N)=N/OC(=O)COc2ccc(Cl)c(C)c2)c1	Measles CPE 23
COc1ccc(/C=C2\CCCC3C2=NN(C(=O)CSc2ncn[nH]2)C3c2ccc(OC)cc2)cc1 (stereo not given)	RAM network inh 8.4
CCn1cc(/C=N\NC(=O)c2ccc(F)cc2)cn1	Measles CPE 29
N#CC1=C(N)OC2=C(C(=O)CCC2)C1c1ccccc1 (stereo not given)	Measles CPE 34
CCC1(C)Cc2c(sc3c2c(=O)n(-c2ccccc2)c(=O)n3C)CO1 (stereo not given)	none
NC(=O)NC(=O)COC(=O)c1ccc(Cl)c(S(=O)(=O)N(Cc2ccccc2)c2ccc(Cl)cc2)c1	RAM network inh 10
CCc1ccccc1NS(=O)(=O)c1ccc2[nH]cc(C(=O)NCC3CCCO3)c(=O)c2c1 (stereo not given)	none (no result: Phagocytosis inh)
CC(NC(=O)OCc1ccccc1)C(=O)Oc1cc2oc(=O)cc(-c3ccccc3)c2cc1Cl (stereo not given)	Measles CPE 29
Cc1[nH]n(-c2ccccc2)c(=O)c1N=Nc1nccs1	Yeast life ext 34
Cc1ccc(C(C(=O)NCC2CCCO2)N(Cc2ccccc2)C(=O)c2ccc(-c3ccccc3)[nH]2)o1 (stereo not given)	RAM network inh 10
Nc1nc(SCC(=O)Nc2ccc(Cl)cn2)n[nH]1	none (no result: Measles CPE, Yeast life ext, Phagocytosis inh, Yeast growth inh)
COc1ccc(OC)c(/C=C(\NC(=O)c2ccccc2)C(=O)N/N=C/c2ccc(C)s2)c1	Measles CPE 35
CCn1cc(S(=O)(=O)N2CCN(Cc3ccc(F)cc3)CC2)cn1	none (no result: Measles CPE, Yeast life ext, Phagocytosis inh, Yeast growth inh)
CCCC(=O)C1C(=O)CC(CC(C)SCC)CC1=O (stereo not given)	Yeast life ext 97
CCOC(=O)Cc1nnc(NC(=O)C(CC)Sc2nnc3c4ccccc4n(C)c3n2)s1 (stereo not given)	none
Cc1ccccc1OCC(=O)N1N=C(C(F)(F)F)CC1(O)C(C)(C)C (stereo not given)	RAM network inh 9.2 (no result: Yeast life ext, Phagocytosis inh)
O=C(Nc1ccc(Cl)cc1)Nc1cc(S(=O)(=O)N2CCOCC2)ccc1N1CCCC1	RAM network inh 9.3
Oc1ccc(C=Nc2ccccc2-c2nc3ccccc3[nH]2)c(O)c1	none
CC1(C)Cc2nc(N3CCCC3)c(C#N)cc2CO1	none (no result: Measles CPE, Yeast life ext, Phagocytosis inh, Yeast growth inh)
C/C=C/C(=O)OCC(=O)Nc1cc([N+](=O)[O-])ccc1Cl	none
Cc1ccc(-c2nc3sc4c(c3c(=O)n2N)CC(C)(C)OC4)cc1	none
N#CSCC(=O)c1cccc2ccccc12	Yeast growth inh 84
CCC1CCC(C(=O)NNC(=O)c2cc(-c3ccco3)[nH]n2)CC1 (stereo not given)	none (no result: Measles CPE, Yeast life ext, Phagocytosis inh, Yeast growth inh)
CCOC(=O)c1sc(NC(=O)CN(CC)CC)c(C(=O)OCC)c1C	Yeast life ext 28
O=C(COC(=O)c1ccccc1)NCc1ccco1	Measles CPE 26
Cc1[nH]n(-c2ccccc2)c(=O)c1N=Nc1ccccc1O	RAM network inh 9.9 (no result: Measles CPE, Yeast life ext, Phagocytosis inh, Yeast growth inh)
Cc1ccc(N/C=C/C(=O)c2sc(-c3ccccc3)nc2C)cc1	RAM network inh 9.0
COCCCNC(=O)c1c(N)n(-c2cccc(S(N)(=O)=O)c2)c2nc3ccccc3nc12	Measles CPE 42
CCCSC(=O)N(CC)CC(=O)Nc1c(CC)cccc1CC	none
Cc1cc(CC(C)C)n(-c2nc3ccccc3c(=O)n2OCc2ccccc2)n1	RAM network inh 9.8 (no result: Phagocytosis inh)
CC(C)NC1CS(=O)(=O)CC1O (stereo not given)	Yeast life ext 58
CCOC(=O)c1c(-c2cccs2)csc1NC(=O)c1ccncc1	RAM network inh 9.6
COc1cc(OC)cc(-c2nnc(Nc3nc4c(F)cccc4s3)o2)c1	none
O=C1c2ccccc2C(=O)N1OCc1cccc(Cl)c1	none
O=c1c(Cl)c(Cl)cnn1Cc1ccc(F)cc1	none (no result: Measles CPE, Yeast life ext, Phagocytosis inh, Yeast growth inh)
CC(C)C(c1nnnn1Cc1ccccc1)N1CCN(Cc2ccc3c(c2)OCO3)CC1 (stereo not given)	Yeast life ext 65
Cc1ccc(C)c(SCC(=O)OC/C(O)=C(\C#N)c2nc3ccccc3[nH]2)c1	RAM network inh 8.5 (no result: Measles CPE, Yeast life ext, Phagocytosis inh, Yeast growth inh)
O=C(NCc1ccco1)c1c(O)c2cccc3c2n(c1=O)CCC3	Yeast life ext 47
O=C(c1cncc(Br)c1)N1CCc2ccccc2C1	Yeast life ext 43
O=C(Nc1scc(-c2ccccc2)c1C(=O)O)c1ccco1	Yeast life ext 42
O=C(CN(CC1CCCO1)C(=O)CCC(=O)Nc1nccs1)NCc1ccccc1 (stereo not given)	none (no result: Yeast life ext, Phagocytosis inh)
O=C1NC(c2ccccc2)=NC1(NS(=O)(=O)c1ccccc1)C(F)(F)F (stereo not given)	Measles CPE 41 (no result: Phagocytosis inh)
CCCCOc1ccc(C(=O)N/C(=C\c2cccc([N+](=O)[O-])c2)C(=O)OC(C)C)cc1	RAM network inh 8.8
O=C(NNC(=S)NCCc1ccccc1)c1ccc(Br)s1	none (no result: Measles CPE, Yeast life ext, Phagocytosis inh, Yeast growth inh)
CCc1cc(-c2[nH]ncc2-c2ccc3c(c2)OCO3)c(O)cc1O	Measles CPE 84.3 (no result: Yeast life ext)
COc1cccc(/C(C#N)=C/c2c(-c3ccc(Cl)cc3)nc3c(C)cccn23)c1	none
COc1cc2c(cc1OC)C(C(=O)NCCN(C)C)C(c1cccs1)N(C)C2=O (stereo not given)	none (no result: Measles CPE, Yeast life ext, Phagocytosis inh, Yeast growth inh)
CN(C)S(=O)(=O)c1ccc(C(=O)OCC(=O)c2ccc(OC(F)F)cc2OC(F)F)cc1	RAM network inh 11
CC(C)c1ccc(NC(=S)NCCc2c[nH]c3ccccc23)cc1	Yeast growth inh 55 (no result: Phagocytosis inh)
Cc1ccc(S(=O)(=O)Cn2nnnc2CN2CCN(C(=O)c3ccco3)CC2)cc1	none
Cc1cc(NC(c2ccc(Cl)cc2)c2ccc3cccnc3c2O)no1 (stereo not given)	Yeast growth inh 95
O=C(CCCCn1c(=O)[nH]c2ccccc2c1=O)N1CCN(c2cccc(C(F)(F)F)c2)CC1	none
Cc1ccc(S(=O)(=O)/N=C2/NC(=O)/C(=C/c3cccnc3)S2)cc1	none (no result: Phagocytosis inh)
O=C1NC(c2ccccc2)=NC1(NS(=O)(=O)c1ccc(Cl)cc1)C(F)(F)F (stereo not given)	none
CCOC(=O)N1CCN(C(=O)c2oc3ccc(S(=O)(=O)N4CCCCC4)cc3c2C)CC1	none (no result: Phagocytosis inh)
